Experimental data of several laboratories.
Each line is one published result; the experiments were not run side by side.
Cell line: MOLM-13
Effect on: cell growth or viability

SMILES	technique	time	endpoint	value
CC(C)C[C@H](NC(=O)[C@H](Cc1ccccc1)NC(=O)c1cnccn1)B(O)O	ATP luminescence	–	IC50	4.5 nM
NNCCc1ccccc1	resazurin	96 h	EC50	> 2000 nM
CC[C@@H](C)[C@H](N)C(=O)N1Cc2ccccc2C1	ATP luminescence	48 h	IC50	1860 nM
N[C@H]1CC[C@H](N[C@@H]2C[C@H]2c2ccccc2)CC1	resazurin	96 h	EC50	0.21 nM
COc1cc2nccc(Oc3ccc(NC(=O)C4(C(=O)Nc5ccc(F)cc5)CC4)cc3)c2cc1OC	trypan blue	72 h	IC50	10 nM
C#CCN(C)Cc1ccccc1	resazurin	96 h	EC50	> 2000 nM
Cc1cc2c(cc1N1C(=O)c3cccc4c(CCCO)ccc(c34)C1=O)n(C)c(=O)n2C (racemic)	resazurin	–	GI50	1060 nM
COc1cc(-c2ncn(/C=C\C(=O)OC(C)C)n2)cc(C(F)(F)F)c1	–	72 h	IC50	15 nM
O=C(O)c1ccc(CN2CCC(CN[C@@H]3C[C@H]3c3ccccc3)CC2)cc1	resazurin	96 h	EC50	40.2 nM
Nc1nc(Nc2ccc3c(c2)CC[C@@H](N2CCCC2)CC3)nn1-c1cc2c(nn1)-c1ccccc1CCC2	trypan blue	72 h	IC50	167 nM
COc1cc(F)ccc1-c1cc(Nc2cc(CS(C)(=N)=O)ccn2)ncc1F (stereo not drawn)	–	24 h	GI50	93.8 nM
CCCCN(Cc1ccc(C(=O)NO)cc1)C(=O)Nc1ccccc1	ATP luminescence	72 h	IC50	220 nM
N[C@@H](CC(=O)N1CCN(C(c2ccc(F)cc2)c2ccc(F)cc2)CC1)C(=O)N1Cc2ccccc2C1	ATP luminescence	48 h	IC50	2030 nM
COc1cc(Nc2nccc(-c3cnn4nc(OC)ccc34)n2)cc(C(F)(F)F)c1	ATP luminescence	–	IC50	150 nM
CCCON(Cc1ccc(C(=O)NO)cc1)C(=O)Nc1ccccc1	ATP luminescence	72 h	IC50	239 nM
